From ChEMBL document CHEMBL4152382, “Discovery of Tarantula Venom-Derived NaV1.7-Inhibitory JzTx-V Peptide 5-Br-Trp24 Analogue AM-6120 with Systemic Block of Histamine-Induced Pruritis” (J Med Chem, 2018)
Calls of active or inactive are those of the source. The calls are words filed in the database; no cut-off is given here.

Columns and labels:
[1] = Plasma concentration in C57/BL6 mouse at 2 mg/kg, sc after 30 mins by LC-MS/MS analysis; format: ADME, organism-based; conditions: in vivo, 0.5 h
How it was run: (§1)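 Male C57Bl/6 mice, n = 3 per time point, given a single 2 mg/kg subcutaneous dose. Plasma levels were quantified by LC-MS/MS over time, and pharmacokinetic parameters were derived from the plasma profiles. Data are reported as mean ± SEM for each time point.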

[2] = Half life in C57/BL6 mouse at 2 mg/kg, sc by LC-MS/MS analysis; format: ADME, organism-based; conditions: in vivo; how it was run: as §1
[3] = AUCt in C57/BL6 mouse at 2 mg/kg, sc by LC-MS/MS analysis; format: ADME, organism-based; conditions: in vivo; how it was run: as §1
[4] = molecular target: Sodium channel protein type 9 subunit alpha (Homo sapiens, UniProt Q15858); experiment: Inhibition of human Nav1.7 expressed in HEK293 cells at holding potential of -125 mV […] by patchxpress-based electrophysiology assay; format: cell-based
[5] = Apparent […] clearance in C57/BL6 mouse at 2 mg/kg, sc by LC-MS/MS analysis; format: ADME, organism-based; conditions: in vivo; how it was run: as §1
Mus musculus [6] = experiment: Volume of distribution at steady state in C57/BL6 mouse at 2 mg/kg, sc by LC-MS/MS analysis; format: ADME, organism-based; conditions: in vivo; how it was run: as §1
[7] = molecular target: Sodium channel protein type 5 subunit alpha (Homo sapiens, UniProt Q14524); experiment: Inhibition of human Nav1.5 expressed in HEK293 cells at holding potential of […] after 10 mins by patchxpress-based electrophysiology assay; format: cell-based
[8] = molecular target: Sodium channel protein type 10 subunit alpha (Homo sapiens, UniProt Q9Y5Y9); experiment: Inhibition of human Nav1.8 expressed in HEK293 cells after 10 mins by patchxpress-based electrophysiology; format: cell-based
Sodium channel protein type 10 subunit alpha, sequence (Q9Y5Y9 whole entry): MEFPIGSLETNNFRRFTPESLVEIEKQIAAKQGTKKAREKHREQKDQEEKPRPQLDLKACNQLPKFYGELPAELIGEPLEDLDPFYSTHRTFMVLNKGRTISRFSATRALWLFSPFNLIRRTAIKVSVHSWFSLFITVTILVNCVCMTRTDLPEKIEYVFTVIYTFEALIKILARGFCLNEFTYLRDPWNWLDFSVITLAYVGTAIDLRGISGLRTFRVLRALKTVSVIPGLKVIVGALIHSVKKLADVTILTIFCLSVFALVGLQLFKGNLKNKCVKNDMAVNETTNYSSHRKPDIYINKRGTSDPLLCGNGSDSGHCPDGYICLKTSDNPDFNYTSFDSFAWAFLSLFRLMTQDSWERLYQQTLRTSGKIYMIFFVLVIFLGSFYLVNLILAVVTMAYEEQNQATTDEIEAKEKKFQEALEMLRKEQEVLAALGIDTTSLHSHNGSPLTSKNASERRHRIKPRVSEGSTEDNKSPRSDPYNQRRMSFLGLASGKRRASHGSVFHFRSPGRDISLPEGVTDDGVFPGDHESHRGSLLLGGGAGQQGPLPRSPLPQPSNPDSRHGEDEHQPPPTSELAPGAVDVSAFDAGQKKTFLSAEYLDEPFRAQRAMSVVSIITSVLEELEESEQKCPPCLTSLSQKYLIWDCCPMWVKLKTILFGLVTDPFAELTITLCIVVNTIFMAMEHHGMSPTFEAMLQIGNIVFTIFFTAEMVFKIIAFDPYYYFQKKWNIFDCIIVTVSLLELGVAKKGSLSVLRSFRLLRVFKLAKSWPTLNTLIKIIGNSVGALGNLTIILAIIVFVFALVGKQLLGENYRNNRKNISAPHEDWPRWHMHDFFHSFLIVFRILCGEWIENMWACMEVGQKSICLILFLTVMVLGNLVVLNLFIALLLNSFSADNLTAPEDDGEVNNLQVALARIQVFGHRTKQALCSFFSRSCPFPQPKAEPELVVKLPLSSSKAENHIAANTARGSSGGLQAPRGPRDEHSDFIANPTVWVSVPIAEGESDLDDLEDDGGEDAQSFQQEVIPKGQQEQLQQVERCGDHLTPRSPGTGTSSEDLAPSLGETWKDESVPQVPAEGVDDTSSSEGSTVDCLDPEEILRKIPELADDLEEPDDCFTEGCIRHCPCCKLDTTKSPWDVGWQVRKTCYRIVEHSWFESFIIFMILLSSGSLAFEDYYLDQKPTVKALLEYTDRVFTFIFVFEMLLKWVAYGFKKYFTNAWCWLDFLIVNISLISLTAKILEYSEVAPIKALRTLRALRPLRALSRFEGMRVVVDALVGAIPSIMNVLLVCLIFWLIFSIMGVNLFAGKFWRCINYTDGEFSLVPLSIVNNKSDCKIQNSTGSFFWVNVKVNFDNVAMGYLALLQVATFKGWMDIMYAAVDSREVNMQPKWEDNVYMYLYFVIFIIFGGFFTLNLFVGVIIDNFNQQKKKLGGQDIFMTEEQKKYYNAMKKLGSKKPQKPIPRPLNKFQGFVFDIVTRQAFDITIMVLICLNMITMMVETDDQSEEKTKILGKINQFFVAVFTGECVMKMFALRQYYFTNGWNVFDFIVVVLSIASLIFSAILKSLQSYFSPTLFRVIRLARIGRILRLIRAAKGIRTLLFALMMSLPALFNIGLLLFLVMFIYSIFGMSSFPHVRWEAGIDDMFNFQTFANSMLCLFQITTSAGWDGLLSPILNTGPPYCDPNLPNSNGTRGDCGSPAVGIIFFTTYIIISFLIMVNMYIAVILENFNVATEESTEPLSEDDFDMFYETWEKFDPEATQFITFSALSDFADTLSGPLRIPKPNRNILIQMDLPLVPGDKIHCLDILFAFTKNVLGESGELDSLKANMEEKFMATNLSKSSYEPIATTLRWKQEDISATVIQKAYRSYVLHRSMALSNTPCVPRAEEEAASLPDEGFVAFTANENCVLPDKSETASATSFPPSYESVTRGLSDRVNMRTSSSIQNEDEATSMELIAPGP

[9] = molecular target: Sodium channel protein type 4 subunit alpha (Homo sapiens, UniProt P35499); experiment: Inhibition of human Nav1.4 expressed in HEK293 cells at holding potential of -125 mV […] by patchxpress-based electrophysiology assay; format: cell-based
[10] = MRT in C57/BL6 mouse at 2 mg/kg, sc by LC-MS/MS analysis; format: ADME, organism-based; conditions: in vivo; how it was run: as §1
[11] = Cmax in C57/BL6 mouse at 2 mg/kg, sc by LC-MS/MS analysis; format: ADME, organism-based; design: dose 2 mg/kg, route subcutaneous; conditions: in vivo; how it was run: as §1
[12] = Tmax in C57/BL6 mouse at 2 mg/kg, sc by LC-MS/MS analysis; format: ADME, organism-based; conditions: in vivo; how it was run: as §1
[13] = molecular target: Sodium channel protein type 8 subunit alpha (Homo sapiens, UniProt Q9UQD0); experiment: Inhibition of human Nav1.6 expressed in HEK293 cells at holding potential of -125 mV […] by patchxpress-based electrophysiology assay; format: cell-based
[14] = Ratio of plasma concentration in C57/BL6 mouse model of histamine-induced pruritis at 0.5 mg/kg, sc to IC50 for Nav1.7 in C57/BL6 mouse DRG neurons by whole cell manual patch clamp assay; format: ADME, organism-based; conditions: in vivo
[15] = Ratio of plasma concentration in C57/BL6 mouse model of histamine-induced pruritis at 2 mg/kg, sc to IC50 for Nav1.7 in C57/BL6 mouse DRG neurons by whole cell manual patch clamp assay; format: ADME, organism-based; conditions: in vivo
[16] = Plasma concentration in C57/BL6 mouse model of histamine-induced pruritis at 2 mg/kg, sc; format: ADME, organism-based; conditions: in vivo
How it was run: (§2)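 Dosing was 2 h before an intradermal nape injection of histamine (8.15 mM, 100 μL). Scratching was videorecorded for 15 min by blinded experimenters, and peptide plasma concentrations were analysed from the same study.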

[17] = Plasma concentration in C57/BL6 mouse model of histamine-induced pruritis at 1 mg/kg, sc; format: ADME, organism-based; conditions: in vivo; how it was run: as §2
[18] = Plasma concentration in C57/BL6 mouse model of histamine-induced pruritis at 0.5 mg/kg, sc; format: ADME, organism-based; conditions: in vivo; how it was run: as §2
Mus musculus [19] = experiment: Toxicity in C57/BL6 mouse assessed as effect on locomotor activity at 2 mg/kg, sc by open field assay; format: organism-based; conditions: in vivo
[20] = Inhibition of TTX-resistant sodium channel-mediated currents in C57/BL6 mouse DRG neurons by whole cell manual patch clamp assay; conditions: C57/BL6, DRG neuron
[21] = Ratio of plasma concentration in C57/BL6 mouse model of histamine-induced pruritis at 1 mg/kg, sc to IC50 for Nav1.7 in C57/BL6 mouse DRG neurons by whole cell manual patch clamp assay; format: ADME, organism-based; conditions: in vivo
[22] = molecular target: T1, Sodium channel protein type 9 subunit alpha (Mus musculus, UniProt Q62205); experiment: Inhibition of Nav1.7 in C57/BL6 mouse DRG neurons assessed as reduction in TTX sensitive sodium channel-mediated currents by whole cell manual patch clamp assay
T1 sequence (Q62205 whole entry): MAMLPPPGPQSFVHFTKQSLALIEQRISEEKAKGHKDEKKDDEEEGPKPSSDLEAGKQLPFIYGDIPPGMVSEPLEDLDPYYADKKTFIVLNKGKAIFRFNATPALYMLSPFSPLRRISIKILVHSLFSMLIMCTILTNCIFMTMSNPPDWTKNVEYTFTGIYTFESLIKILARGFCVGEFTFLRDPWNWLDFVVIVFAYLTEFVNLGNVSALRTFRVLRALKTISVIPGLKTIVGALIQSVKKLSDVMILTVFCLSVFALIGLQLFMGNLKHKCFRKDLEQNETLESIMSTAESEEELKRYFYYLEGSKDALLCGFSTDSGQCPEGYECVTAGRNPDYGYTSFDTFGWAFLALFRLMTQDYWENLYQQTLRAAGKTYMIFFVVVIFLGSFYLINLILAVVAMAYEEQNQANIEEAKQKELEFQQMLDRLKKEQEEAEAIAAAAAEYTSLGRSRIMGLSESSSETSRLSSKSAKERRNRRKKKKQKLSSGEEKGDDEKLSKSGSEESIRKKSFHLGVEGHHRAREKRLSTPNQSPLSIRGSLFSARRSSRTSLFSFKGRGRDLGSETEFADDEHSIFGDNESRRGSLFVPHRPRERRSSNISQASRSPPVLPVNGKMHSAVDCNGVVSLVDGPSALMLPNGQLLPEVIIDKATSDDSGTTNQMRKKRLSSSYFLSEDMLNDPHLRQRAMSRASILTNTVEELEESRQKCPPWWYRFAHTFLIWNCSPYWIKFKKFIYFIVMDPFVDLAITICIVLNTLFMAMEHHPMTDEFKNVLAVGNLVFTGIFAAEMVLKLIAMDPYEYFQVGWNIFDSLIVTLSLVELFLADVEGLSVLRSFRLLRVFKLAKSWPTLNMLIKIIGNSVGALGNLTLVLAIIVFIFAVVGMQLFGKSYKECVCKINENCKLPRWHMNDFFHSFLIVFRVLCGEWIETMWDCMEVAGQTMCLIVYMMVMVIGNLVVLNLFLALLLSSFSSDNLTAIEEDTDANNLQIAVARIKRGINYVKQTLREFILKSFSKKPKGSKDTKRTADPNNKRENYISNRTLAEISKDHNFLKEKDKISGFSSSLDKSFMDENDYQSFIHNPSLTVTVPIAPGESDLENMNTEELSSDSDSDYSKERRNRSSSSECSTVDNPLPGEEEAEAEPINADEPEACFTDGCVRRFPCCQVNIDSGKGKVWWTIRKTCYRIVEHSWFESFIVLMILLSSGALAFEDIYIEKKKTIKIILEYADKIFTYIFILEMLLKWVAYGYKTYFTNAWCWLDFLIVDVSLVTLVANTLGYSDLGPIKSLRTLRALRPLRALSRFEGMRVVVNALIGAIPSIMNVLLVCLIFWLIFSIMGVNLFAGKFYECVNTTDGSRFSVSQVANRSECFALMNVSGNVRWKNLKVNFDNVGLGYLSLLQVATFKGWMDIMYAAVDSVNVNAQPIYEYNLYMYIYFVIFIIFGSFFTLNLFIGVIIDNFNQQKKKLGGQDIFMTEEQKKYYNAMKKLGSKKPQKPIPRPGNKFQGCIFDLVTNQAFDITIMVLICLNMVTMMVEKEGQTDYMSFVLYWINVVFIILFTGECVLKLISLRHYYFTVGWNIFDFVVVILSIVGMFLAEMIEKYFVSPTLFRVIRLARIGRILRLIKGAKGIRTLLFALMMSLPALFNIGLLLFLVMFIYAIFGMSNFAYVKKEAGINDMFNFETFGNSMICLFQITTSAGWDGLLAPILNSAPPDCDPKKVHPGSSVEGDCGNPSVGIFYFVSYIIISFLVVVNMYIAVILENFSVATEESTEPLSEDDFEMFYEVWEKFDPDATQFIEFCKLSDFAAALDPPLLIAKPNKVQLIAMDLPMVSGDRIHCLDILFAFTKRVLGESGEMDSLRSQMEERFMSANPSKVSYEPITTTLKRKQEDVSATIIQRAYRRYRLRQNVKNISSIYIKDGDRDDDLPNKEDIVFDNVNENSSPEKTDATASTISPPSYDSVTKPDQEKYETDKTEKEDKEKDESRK

Mus musculus [23] = experiment: In vivo inhibition of Nav1.7 in C57/BL6 mouse model of histamine-induced pruritis assessed as reduction in scratching bouts at 1 mg/kg, sc dosed 2 hrs before histamine challenge and measured for 15 mins relative to control; format: functional
How it was run: (§3)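 Male C57Bl/6 mice aged 8–10 weeks; nape shaved under 3% isoflurane the day before, with 15 min chamber acclimation. Peptide given sc 2 h before intradermal histamine dichloride (8.15 mM, 100 μL); vehicle was PBS with 1% MSA. Scratch bouts video-recorded for 15 min, blinded scoring; n = 8–10 per group; one-way ANOVA with Dunnett's test versus vehicle.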

[24] = molecular target: T1, Sodium channel protein type 9 subunit alpha; experiment: Inhibition of mouse Nav1.7 expressed in HEK293 cells after 10 mins by patchxpress-based electrophysiology; format: cell-based
Mus musculus [25] = experiment: In vivo inhibition of Nav1.7 in C57/BL6 mouse model of histamine-induced pruritis assessed as reduction in scratching bouts at 0.5 mg/kg, sc dosed 2 hrs before histamine challenge and measured for 15 mins relative to control; format: functional; how it was run: as §3
Mus musculus [26] = experiment: In vivo inhibition of Nav1.7 in C57/BL6 mouse model of histamine-induced pruritis assessed as reduction in scratching bouts at 2 mg/kg, sc dosed 2 hrs before histamine challenge and measured for 15 mins relative to control; format: functional; how it was run: as §3
Mus musculus [27] = experiment: In vivo inhibition of Nav1.7 in C57/BL6 mouse model of histamine-induced pruritis assessed as reduction in scratching bouts at 10 mg/kg, […] dosed 2 hrs before histamine challenge and measured for 15 mins relative to control; format: functional
Mus musculus [28] = experiment: Toxicity in C57/BL6 mouse assessed as effect on locomotor activity at 1 mg/kg, sc by open field assay; format: organism-based; conditions: in vivo

SMILES	Drug uptake [1]	half-life [2]	AUC(0-t) [3]	IC50 [4]	CL/F [5]	Vdss (Mus musculus [6])	IC50 [7]	IC50 [8]	IC50 [9]	MRT [10]	Cmax [11]	Tmax [12]	IC50 [13]	Ratio [21]	IC50 [22]	other results
C#CC[C@H](N)C(=O)N[C@@H](Cc1ccc(O)cc1)C(=O)N[C@H]1CSSC[C@@H]2NC(=O)[C@@H]3CSSC[C@@H](C(=O)N[C@@H](CCCNC(=N)N)C(=O)N[C@@H](CCCCN)C(=O)N[C@@H](CCC(=O)O)C(=O)N[C@H](C(N)=O)[C@@H](C)CC)NC(=O)[C@H](Cc4c[nH]c5ccc(Br)cc45)NC(=O)[C@H](CC(C)C)NC(=O)[C@H](CCCCN)NC(=O)[C@H](CSSC[C@H](NC(=O)[C@H]([C@@H](C)O)NC(=O)[C@H](Cc4c[nH]c5ccccc45)NC(=O)[C@H](CCCC)NC(=O)[C@H](Cc4c[nH]c5ccccc45)NC(=O)[C@H](CCCCN)NC(=O)[C@H](CCC(N)=O)NC1=O)C(=O)N[C@@H](CC(=O)O)C(=O)N[C@@H](CO)C(=O)N[C@@H](CCCCN)C(=O)N[C@@H](CCCNC(=N)N)C(=O)N[C@@H](C)C(=O)N3)NC(=O)[C@H](CCCNC(=N)N)NC(=O)[C@H](CC(C)C)NC(=O)CNC(=O)[C@H](CCC(=O)O)NC2=O	Active	2.38 h	3.44 µM·h	0.26 nM	2.57 mL/min/kg	0.547 L/kg	260 nM	509 nM	53 nM	3.55 h	892 nM	0.5 h	66 nM			
C#CC[C@H](NC(=O)[C@@H](N)CCC(=O)O)C(=O)N[C@H]1CSSC[C@@H]2NC(=O)[C@@H]3CSSC[C@@H](C(=O)N[C@@H](CCCNC(=N)N)C(=O)N[C@@H](CCCCN)C(=O)N[C@@H](CCC(=O)O)C(=O)N[C@H](C(N)=O)[C@@H](C)CC)NC(=O)[C@H](Cc4c[nH]c5ccc(Br)cc45)NC(=O)[C@H](CC(C)C)NC(=O)[C@H](CCCCN)NC(=O)[C@H](CSSC[C@H](NC(=O)[C@H]([C@@H](C)O)NC(=O)[C@H](Cc4c[nH]c5ccccc45)NC(=O)[C@H](CCCC)NC(=O)[C@H](Cc4c[nH]c5ccccc45)NC(=O)[C@H](CCCCN)NC(=O)[C@H](CCC(N)=O)NC1=O)C(=O)N[C@@H](CC(=O)O)C(=O)N[C@@H](CO)C(=O)N[C@@H](C)C(=O)N[C@@H](CCCNC(=N)N)C(=O)N[C@@H](C)C(=O)N3)NC(=O)[C@H](CCCNC(=N)N)NC(=O)[C@H](CC(C)C)NC(=O)CNC(=O)[C@H](CCC(=O)O)NC2=O	Active	4.95 h	4.5 µM·h	0.8 nM	2 mL/min/kg	0.444 L/kg	6640 nM	> 1000 nM	104 nM	3.7 h	1480 nM	0.5 h	104 nM	59	5.1 nM	Ratio [14]: 24; Ratio [15]: 105; concentration [16]: 535 nM; concentration [17]: 300 nM; concentration [18]: 122 nM; Activity (Mus musculus [19]): Non-Toxic; IC50 [20]: > 10000 nM; inhibition in vivo at 1 mg/kg (Mus musculus [23]): 22.5%; IC50 [24]: 5.4 nM; inhibition in vivo at 0.5 mg/kg (Mus musculus [25]): 7.3%; inhibition in vivo at 2 mg/kg (Mus musculus [26]): 88.9%
CN(C)CCOC(c1ccccc1)c1ccccc1 [DIPHENHYDRAMINE]																inhibition in vivo at 10 mg/kg (Mus musculus [27]): 89.7%
C#CC[C@H](N)C(=O)N[C@@H](Cc1ccc(O)cc1)C(=O)N[C@H]1CSSC[C@@H]2NC(=O)[C@@H]3CSSC[C@@H](C(=O)N[C@@H](CCCNC(=N)N)C(=O)N[C@@H](CCCCN)C(=O)N[C@@H](CCC(=O)O)C(=O)N[C@H](C(N)=O)[C@@H](C)CC)NC(=O)[C@H](Cc4c[nH]c5ccccc45)NC(=O)[C@H](CC(C)C)NC(=O)[C@H](CCCCN)NC(=O)[C@H](CSSC[C@H](NC(=O)[C@H]([C@@H](C)O)NC(=O)[C@H](Cc4c[nH]c5ccccc45)NC(=O)[C@H](CCCC)NC(=O)[C@H](Cc4c[nH]c5ccccc45)NC(=O)[C@H](CCCCN)NC(=O)[C@H](CCC(N)=O)NC1=O)C(=O)N[C@@H](CC(=O)O)C(=O)N[C@@H](CO)C(=O)N[C@@H](CCCCN)C(=O)N[C@@H](CCCNC(=N)N)C(=O)N[C@@H](C)C(=O)N3)NC(=O)[C@H](CCCNC(=N)N)NC(=O)[C@H](CC(C)C)NC(=O)CNC(=O)[C@H](CCC(=O)O)NC2=O				0.5 nM			3070 nM	> 1000 nM						6.5	9 nM	Activity (Mus musculus [28]): Non-Toxic; Activity (Mus musculus [23]): inactive
